Assay [1] relates to colorectal (HCT116) carcinoma cell line. Description: MTT cytotoxicity, HCT-116. The class given is cell-based. To be noted: Homo sapiens, HCT-116, 24 h, read-out: IC50 HCT-116.
Assay [2] has as its system hepatocellular (HePG2) carcinoma cell line. Description: MTT cytotoxicity, HePG-2. To be noted: Homo sapiens, HepG2, 24 h, read-out: IC50 HePG-2. Format: cell-based.
Assay [3] deals with WI-38 normal fibroblast cells. As to the kind of experiment: MTT cytotoxicity towards normal human cells WI-38. The class given is cell-based. To be noted: WI-38, 24 h, read-out: IC50 WI-38.
In assay [4] the test system is human cervical (Hela) carcinoma cell line. Description: MTT cytotoxicity, Hela. Format: cell-based. To be noted: 24 h, read-out: IC50 Hela. A digest of the protocol: (§1)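 Cells were grown in medium with 10% FBS, penicillin/streptomycin, 37°C, 5% CO2, then seeded at 1.0×10^4 cells/well and held 48 h. Test compound was added at 1.56, 3.125, 6.25, 12.5, 25, 50 and 100, for 24 h. MTT (5 mg/mL stock) was added for 4 h, formazan dissolved in DMSO and A570 read. Viability was taken relative to untreated wells. IC50 came from a Boltzmann sigmoidal fit, in triplicate, mean ± SD.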

The subject of assay [5] is breast cancer (MCF-7) cell line. As to the kind of experiment: MTT cytotoxicity, MCF-7. Format: cell-based. To be noted: Homo sapiens, MCF7, 24 h, read-out: IC50 MCF-7. The gist of the method:
as §1

Assay [6] relates to HCT-116, HePG-2, HeLa and MCF-7 cells. Description: MTT cytotoxicity summarised over the 4 cancer cell lines. The class given is cell-based. To be noted: Homo sapiens, read-out: IC50 range of one compound over the cancer cell lines. A digest of the protocol:
as §1

The next assay has as its target VEGFR-2 enzyme (Homo sapiens, UniProt P35968). As to the kind of experiment: VEGFR-2 kinase inhibitory assay. To be noted: for inhibition at 0.01 µM: read-out: % Inhibition 0.01 μM, VEGFR-2 enzyme, 0.01 μM; for inhibition at 0.1 µM: read-out: % Inhibition 0.1 μM, VEGFR-2 enzyme, 0.1 μM; for inhibition at 10 µM: read-out: % Inhibition 10 μM, VEGFR-2 enzyme, 10 μM. Format: biochemical.

The values that follow come from publication PMC11568772 (Drug Design, Development and Therapy, 2024).

One may read the IC50 as the concentration that inhibits the measured activity by half. What is called inhibition is the change of the read-out against control, counted positive when it falls.

Where only a bound is given, the exact number is not on record here.

Chain of VEGFR-2 enzyme (P35968 20-1356): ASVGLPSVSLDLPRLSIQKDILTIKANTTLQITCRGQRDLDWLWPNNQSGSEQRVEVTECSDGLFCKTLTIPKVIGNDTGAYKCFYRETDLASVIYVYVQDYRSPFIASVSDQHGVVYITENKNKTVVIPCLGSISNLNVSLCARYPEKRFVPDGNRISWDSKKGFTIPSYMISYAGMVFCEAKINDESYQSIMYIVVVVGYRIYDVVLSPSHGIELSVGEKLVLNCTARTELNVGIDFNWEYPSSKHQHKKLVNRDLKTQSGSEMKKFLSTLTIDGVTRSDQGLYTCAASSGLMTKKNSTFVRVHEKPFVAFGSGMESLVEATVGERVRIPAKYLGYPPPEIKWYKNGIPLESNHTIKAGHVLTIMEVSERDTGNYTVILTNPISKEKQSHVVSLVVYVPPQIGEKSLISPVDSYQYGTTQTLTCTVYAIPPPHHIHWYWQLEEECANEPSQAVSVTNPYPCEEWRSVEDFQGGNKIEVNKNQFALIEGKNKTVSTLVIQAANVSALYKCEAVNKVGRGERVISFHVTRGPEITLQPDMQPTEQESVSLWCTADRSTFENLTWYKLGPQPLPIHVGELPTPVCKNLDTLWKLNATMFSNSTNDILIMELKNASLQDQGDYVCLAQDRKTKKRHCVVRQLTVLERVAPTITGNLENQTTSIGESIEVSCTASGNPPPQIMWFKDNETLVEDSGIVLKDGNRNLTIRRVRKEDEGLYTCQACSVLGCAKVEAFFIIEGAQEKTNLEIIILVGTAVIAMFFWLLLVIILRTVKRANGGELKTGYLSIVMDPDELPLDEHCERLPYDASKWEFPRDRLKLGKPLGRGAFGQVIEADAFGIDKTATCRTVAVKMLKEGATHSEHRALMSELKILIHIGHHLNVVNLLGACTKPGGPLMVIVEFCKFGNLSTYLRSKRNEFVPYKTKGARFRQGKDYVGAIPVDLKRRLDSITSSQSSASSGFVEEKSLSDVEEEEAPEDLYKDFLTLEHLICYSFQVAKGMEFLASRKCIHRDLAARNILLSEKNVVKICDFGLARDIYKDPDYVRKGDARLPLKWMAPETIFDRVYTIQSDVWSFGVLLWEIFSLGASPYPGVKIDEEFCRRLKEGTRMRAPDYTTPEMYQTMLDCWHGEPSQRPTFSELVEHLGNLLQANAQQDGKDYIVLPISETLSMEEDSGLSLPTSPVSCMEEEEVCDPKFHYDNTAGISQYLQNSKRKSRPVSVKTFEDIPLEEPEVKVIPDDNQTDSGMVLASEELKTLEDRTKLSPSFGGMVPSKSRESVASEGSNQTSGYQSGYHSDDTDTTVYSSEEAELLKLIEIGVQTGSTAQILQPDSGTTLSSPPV

Take `O=C(NCCSc1nc2cc(Cl)ccc2c(=O)n1-c1ccccc1)Nc1ccc(Br)cc1` [Compound 5l, 1-(4-Bromophenyl)-3-(2-((7-Chloro-4-Oxo-3-Phenyl-3,4-Dihydroquinazolin-2-Yl)thio)ethyl)urea]: the IC50 in assay [1] is 28.6 ± 2.3 µM; in assay [2], 44.7 ± 2.9 µM; in assay [3], more than 100 µM; in assay [4] it was 49.4 ± 2.9 µM; in assay [5], 37.2 ± 2.5 µM; in assay [6], 28.6 to 49.4 µM.
As for `O=C(NCCSc1nc2cc(Cl)ccc2c(=O)n1-c1ccccc1)Nc1ccc(Cl)cc1` [Compound 5k, 1-(2-((7-Chloro-4-Oxo-3-Phenyl-3,4-Dihydroquinazolin-2-Yl)thio)ethyl)-3-(4-Chlorophenyl)urea], the IC50 in assay [1] was 23.4 ± 2.1 µM; in assay [2], 40.9 ± 2.6 µM; in assay [3], more than 100 µM; in assay [4], 38 ± 2.5 µM; in assay [5], 32.9 ± 2.3 µM; in assay [6] it was 23.4 to 40.9 µM.
Turning to `O=C(NCCSc1nc2cc(Cl)ccc2c(=O)n1-c1ccccc1)Nc1ccc(C(F)(F)F)cc1` [Compound 5m, 1-(2-((7-Chloro-4-Oxo-3-Phenyl-3,4-Dihydroquinazolin-2-Yl)thio)ethyl)-3-(4-(Trifluoromethyl)phenyl)urea], the IC50 in assay [1] was 18.1 ± 1.5 µM; in assay [2] it was 30.7 ± 2.2 µM; in assay [3], 76.3 ± 4.3 µM; in assay [4], 27.9 ± 2.1 µM; in assay [5], 21.4 ± 1.8 µM; in assay [6], 18.1 to 30.7 µM.
Take `O=C(NCCSc1nc2ccccc2c(=O)n1-c1ccccc1)Nc1ccc(Cl)cc1` [Compound 5b, 1-(4-Chlorophenyl)-3-(2-((4-Oxo-3-Phenyl-3,4-Dihydroquinazolin-2-Yl)thio)ethyl)urea]: the IC50 in assay [1] is 77.3 ± 4.2 µM; in assay [2], 88.5 ± 4.8 µM; in assay [3], 64.3 ± 3.7 µM; in assay [4], more than 100 µM; in assay [5], 92.2 ± 4.7 µM; in assay [6], 77.3 to 100 µM.
Turning to `O=C(NCCSc1nc2ccccc2c(=O)n1-c1ccccc1)Nc1ccc(Br)cc1` [Compound 5c, 1-(4-Bromophenyl)-3-(2-((4-Oxo-3-Phenyl-3,4-Dihydroquinazolin-2-Yl)thio)ethyl)urea], the IC50 in assay [1] is 48.2 ± 3 µM; in assay [2], 57.8 ± 3.6 µM; in assay [3] it was more than 100 µM; in assay [4] it was 67.7 ± 3.9 µM; in assay [5] it was 55.1 ± 3.2 µM; in assay [6], 48.2 to 67.7 µM.
On to `COc1ccc(NC(=O)NCCSc2nc3cc(Cl)ccc3c(=O)n2-c2ccccc2)cc1` [Compound 5j, 1-(2-((7-Chloro-4-Oxo-3-Phenyl-3,4-Dihydroquinazolin-2-Yl)thio)ethyl)-3-(4-Methoxyphenyl)urea], for which the half-maximal inhibitory concentration (IC50) in assay [1] is 9.51 ± 0.9 µM; in assay [2], 12.3 ± 1 µM; in assay [3] it was 38.5 ± 2.5 µM; in assay [4], 19.1 ± 1.4 µM; in assay [5] it was 16 ± 1.3 µM; in assay [6], 9.51 to 16 µM.
Regarding `COc1ccc(CNC(=O)NCCSc2nc3cc(Cl)ccc3c(=O)n2-c2ccccc2)cc1` [Compound 5o, 1-(2-((7-Chloro-4-Oxo-3-Phenyl-3,4-Dihydroquinazolin-2-Yl)thio)ethyl)-3-(4-Methoxybenzyl)urea], the IC50 in assay [1] is 69.3 ± 3.9 µM; in assay [2] it was 84.3 ± 4.6 µM; in assay [3], 35.9 ± 2.3 µM; in assay [4], 90.2 ± 4.8 µM; in assay [5], 86.5 ± 4.2 µM; in assay [6], 69.3 to 90.2 µM.
Take `O=C(NCCSc1nc2ccccc2c(=O)n1-c1ccccc1)NCc1ccc(Cl)cc1` [Compound 5g, 1-(4-Chlorobenzyl)-3-(2-((4-Oxo-3-Phenyl-3,4-Dihydroquinazolin-2-Yl)thio)ethyl)urea]: the IC50 in assay [1] is 35.3 ± 2.6 µM; in assay [2] it was 47.2 ± 3.1 µM; in assay [3], 86 ± 4.8 µM; in assay [4] it was 53.7 ± 3.1 µM; in assay [5], 39.6 ± 2.6 µM; in assay [6], 35.3 to 53.7 µM.
With `COc1ccc(NC(=O)NCCSc2nc3ccccc3c(=O)n2-c2ccccc2)cc1` [Compound 5a, 1-(4-Methoxyphenyl)-3-(2-((4-Oxo-3-Phenyl-3,4-Dihydroquinazolin-2-Yl)thio)ethyl)urea], the IC50 in assay [1] is 62.7 ± 3.6 µM; in assay [2] it was 81.3 ± 4.3 µM; in assay [3], 29.4 ± 2.1 µM; in assay [4], 83.4 ± 4.4 µM; in assay [5] it was 79.5 ± 3.9 µM; in assay [6], 62.7 to 83.4 µM.
As to `COc1ccc(CNC(=O)NCCSc2nc3ccccc3c(=O)n2-c2ccccc2)cc1` [Compound 5f, 1-(4-Methoxybenzyl)-3-(2-((4-Oxo-3-Phenyl-3,4-Dihydroquinazolin-2-Yl)thio)ethyl)urea], the IC50 in assay [1] is 14.8 ± 1.3 µM; in assay [2], 34.2 ± 2.4 µM; in assay [3], 91.4 ± 5.1 µM; in assay [4], 31.5 ± 2.3 µM; in assay [5], 18.7 ± 1.5 µM; in assay [6] it was 14.8 to 34.2 µM.
For the molecule `O=C(NCCSc1nc2ccccc2c(=O)n1-c1ccccc1)Nc1ccc(C(F)(F)F)cc1` [Compound 5d, 1-(2-((4-Oxo-3-Phenyl-3,4-Dihydroquinazolin-2-Yl)thio)ethyl)-3-(4-(Trifluoromethyl)phenyl)urea], the IC50 is 6.09 ± 2.2 µM in assay [1]; 2.39 ± 0.1 µM in assay [2]; 36.3 ± 2.4 µM in assay [3]; 8.94 ± 0.7 µM in assay [4]; 4.81 ± 0.2 µM in assay [5]; 0.274 µM against VEGFR-2 enzyme. Besides, in assay [6], the IC50 lay within 2.39 to 8.94 µM. Further, the inhibition at 0.01 µM on VEGFR-2 enzyme came to 25.5%. Further, the inhibition at 0.1 µM on VEGFR-2 enzyme was 38.9%. Besides, the inhibition at 1 µM on VEGFR-2 enzyme (read-out: % Inhibition 1 μM, VEGFR-2 enzyme, 1 μM) turned out to be 60.4%. Moreover, the inhibition at 10 µM on VEGFR-2 enzyme stood at 83.5%. In addition, the inhibition at 100 µM at VEGFR-2 enzyme (read-out: % Inhibition 100 μM, VEGFR-2 enzyme, 100 μM) came out at 91%.
In the case of `O=C(NCCSc1nc2ccccc2c(=O)n1-c1ccccc1)NCc1ccccc1` [Compound 5e, 1-Benzyl-3-(2-((4-Oxo-3-Phenyl-3,4-Dihydroquinazolin-2-Yl)thio)ethyl)urea], the IC50 was 54.9 ± 3.3 µM in assay [1]; 65.7 ± 3.8 µM in assay [2]; more than 100 µM in assay [3]; 75.3 ± 4.2 µM in assay [4]; 72.8 ± 3.6 µM in assay [5].
In the case of `O=C(NCCSc1nc2ccccc2c(=O)n1-c1ccccc1)NCCc1ccccc1` [Compound 5h, 1-(2-((4-Oxo-3-Phenyl-3,4-Dihydroquinazolin-2-Yl)thio)ethyl)-3-Phenethylurea], the IC50 in assay [1] came to 5.89 ± 0.3 µM; in assay [2], 6.74 ± 0.5 µM; in assay [3], 41.1 ± 2.6 µM; in assay [4], 11.6 ± 0.9 µM; in assay [5] it was 13.9 ± 1.1 µM; against VEGFR-2 enzyme it was 0.215 µM. The “% Inhibition 1 μM” value on VEGFR-2 enzyme (VEGFR-2 enzyme, 1 μM) came to 65.78%. For the same molecule, the “% Inhibition 100 μM” value on VEGFR-2 enzyme (VEGFR-2 enzyme, 100 μM) is listed as 93.07%. Besides, the inhibition at 0.01 µM on VEGFR-2 enzyme stood at 25.3%. Also, the inhibition at 0.1 µM at VEGFR-2 enzyme came out at 40.1%. Besides, the inhibition at 10 µM at VEGFR-2 enzyme is 86.1%.
Regarding `O=C(NCCSc1nc2cc(Cl)ccc2c(=O)n1-c1ccccc1)NCCc1ccccc1` [Compound 5q, 1-(2-((7-Chloro-4-Oxo-3-Phenyl-3,4-Dihydroquinazolin-2-Yl)thio)ethyl)-3-Phenethylurea], the IC50 stood at 32.5 ± 2.5 µM in assay [1]; 41.6 ± 2.8 µM in assay [2]; 53 ± 3.1 µM in assay [3]; 45.2 ± 2.7 µM in assay [4]; 24.6 ± 2 µM in assay [5].
On to `O=C(NCCSc1nc2cc(Cl)ccc2c(=O)n1-c1ccccc1)NCCc1ccc(Cl)cc1` [Compound 5r, 1-(2-((7-Chloro-4-Oxo-3-Phenyl-3,4-Dihydroquinazolin-2-Yl)thio)ethyl)-3-(4-Chlorophenethyl)urea], for which the IC50 in assay [1] was 13.2 ± 1.1 µM; in assay [2], 17.7 ± 1.4 µM; in assay [3], 74.2 ± 4.1 µM; in assay [4], 22.4 ± 1.7 µM; in assay [5] it was 10.7 ± 0.9 µM; in assay [6] it was 10.7 to 22.4 µM.
For the molecule `O=C(NCCSc1nc2ccccc2c(=O)n1-c1ccccc1)NCCc1ccc(Cl)cc1` [Compound 5i, 1-(4-Chlorophenethyl)-3-(2-((4-Oxo-3-Phenyl-3,4-Dihydroquinazolin-2-Yl)thio)ethyl)urea], the IC50 in assay [1] was 39.1 ± 2.7 µM; in assay [2] it was 49.8 ± 3.2 µM; in assay [3] it was more than 100 µM; in assay [4], 58.3 ± 3.3 µM; in assay [5], 43.1 ± 2.8 µM; in assay [6] it was 39.1 to 58.3 µM.
With `O=C(NCCSc1nc2cc(Cl)ccc2c(=O)n1-c1ccccc1)NCc1ccccc1` [Compound 5n, 1-Benzyl-3-(2-((7-Chloro-4-Oxo-3-Phenyl-3,4-Dihydroquinazolin-2-Yl)thio)ethyl)urea], the IC50 in assay [1] worked out at 44.2 ± 2.8 µM; in assay [2] it was 52.4 ± 3.4 µM; in assay [3], 73.6 ± 3.9 µM; in assay [4], 61.5 ± 3.7 µM; in assay [5], 48.7 ± 3 µM.
